The list is not random: actives were taken first. Their share in the collection is about 0.63%.
zfTRPN1 agonist: zebrafish TRPN1 channel agonists, primary screen, cell-based, HEK293, calcium fluorescence. transient receptor potential cation channel N1 (TRPN1/NompC), Danio rerio. HEK293 zebrafish TRPN1-YFP, Fluo-8 calcium fluorescence; 100% = response to 87 µM carbachol. activation, % at 3 µM. 220,000 tested, 0.18% active. AID 1424, 2008;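 active means activation above its plate's cutoff, the mean activation of test wells on that plate plus 3 SD, cut at about 19% in these data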;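 further: 0% = DMSO alone and 100% = 87 µM carbachol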
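System: zebrafish TRPN1-YFP in HEK293 cells / Dosing: 3 µM single point / Timing: dye loading 1 h at 37 °C, then 30 min room temperature / Signal: Fluo-8 calcium fluorescence, excitation 470-495 nm, emission 515-575 nm / Read-out basis: percent activation from peak over basal fluorescence ratio, control-normalized / Control set: high carbachol 87 µM, low DMSO alone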
IDE cell inh: human IDE inhibitors in live cells, primary screen, fluorescence polarization, HEK cells, FAbetaB substrate. Insulin-degrading enzyme (Homo sapiens), P14735. FAbetaB cleavage. inhibition, % at 5.59 µM. 320,000 tested, 0.41% active;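 active means percent inhibition above the average of all tested compounds plus 3 SD, set per screening campaign, cut at about 16% in these data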;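 further: IDE supplied by intact live HEK cells; FP after avidin binding of uncleaved biotin substrate so inhibition keeps polarization high; 0% = DMSO wells and 100% = 60 µM reference IDE inhibitor Ii1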
Target sequence (P14735 whole entry, looked up): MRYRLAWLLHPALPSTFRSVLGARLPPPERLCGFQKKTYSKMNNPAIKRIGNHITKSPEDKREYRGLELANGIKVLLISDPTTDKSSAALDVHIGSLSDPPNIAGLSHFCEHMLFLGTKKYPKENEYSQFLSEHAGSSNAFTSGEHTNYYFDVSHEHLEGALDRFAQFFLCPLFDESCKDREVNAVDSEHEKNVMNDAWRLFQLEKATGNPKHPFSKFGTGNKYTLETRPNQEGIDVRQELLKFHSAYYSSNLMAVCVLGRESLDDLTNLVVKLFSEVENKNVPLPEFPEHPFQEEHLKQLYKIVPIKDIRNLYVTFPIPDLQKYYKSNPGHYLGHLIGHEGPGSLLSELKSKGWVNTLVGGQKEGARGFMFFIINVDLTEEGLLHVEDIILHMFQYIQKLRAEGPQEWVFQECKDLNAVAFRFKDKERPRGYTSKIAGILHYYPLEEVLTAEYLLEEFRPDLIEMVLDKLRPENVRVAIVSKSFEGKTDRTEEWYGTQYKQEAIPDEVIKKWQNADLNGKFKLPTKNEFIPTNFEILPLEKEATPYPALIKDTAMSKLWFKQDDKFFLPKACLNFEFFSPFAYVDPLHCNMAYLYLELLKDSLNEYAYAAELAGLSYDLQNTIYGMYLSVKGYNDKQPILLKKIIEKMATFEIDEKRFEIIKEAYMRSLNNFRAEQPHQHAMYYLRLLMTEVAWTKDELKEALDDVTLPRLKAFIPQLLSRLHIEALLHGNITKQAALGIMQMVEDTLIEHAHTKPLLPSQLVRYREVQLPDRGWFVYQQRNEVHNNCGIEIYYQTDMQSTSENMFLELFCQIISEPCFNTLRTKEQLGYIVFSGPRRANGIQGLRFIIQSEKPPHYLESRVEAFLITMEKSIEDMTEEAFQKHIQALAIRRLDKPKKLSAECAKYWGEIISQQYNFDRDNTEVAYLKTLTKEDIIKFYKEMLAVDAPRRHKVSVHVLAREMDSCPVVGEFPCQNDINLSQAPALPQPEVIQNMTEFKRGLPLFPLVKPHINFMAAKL
TRPML3 agonist: human TRPML3 channel agonists, primary screen, cell-based, HEK293 TRPML3-YFP, Fluo-8 calcium fluorescence, 3 µM; Mucolipin-3 (Homo sapiens), Q8TDD5; 100% = the carbachol control signal; activation, % at 3 µM; 220,000 tested, 0.29% active; AID 1448, 2008;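 active means activation above its plate's cutoff, the mean activation of the plate's test wells plus 3 SD, cut at about 12% in these data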;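 further: 0% = DMSO only wells and 100% = carbachol wells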
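Material: HEK293 cells stably carrying human TRPML3-YFP; compound dosing: single dose, 3 µM final nominal compound, 0.3% DMSO final; incubation: 1-h 37 °C dye load, 5-s basal, 120-s post-compound reads; technique: Fluo-8 intracellular calcium fluorescence, excitation 470-495 nm, emission 515-575 nm; read-out basis: percent activation from peak-to-basal fluorescence ratio, scaled between DMSO and carbachol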
IDE act: human IDE activators in live cells, primary screen, fluorescence polarization, HEK cells, FAbeta-B substrate; FAbeta-B cleavage; 0% vehicle, 100% cell-free pure enzyme wells; activation, % at 5.96 µM; 340,000 tested, 0.073% active;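 active means activation above the mean of all tested compounds plus 3 SD, set per screening campaign, cut at about 17% in these data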
IDE inh confirm: human IDE inhibitors in live cells, confirmation, fluorescence polarization, HEK cells, FAbetaB substrate; FAbetaB cleavage; shares compounds with IDE cell inh; 1,200 tested, 51% active; AID 435028, 2010; inhibition, % at 5.59 µM;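 active means mean inhibition across triplicate wells above the cutoff set by the earlier primary insulin-degrading enzyme screen, cut at about 16% in these data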;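 further: 0% = DMSO wells and 100% = 60 µM reference IDE inhibitor Ii1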
HEK cytotox: cytotoxicity in HEK cells, cytotoxicity control for IDE inhibitor project, cell-based, luminescence | shares compounds with IDE cell inh | HEK293 cytotoxicity, ATP luminescence | inhibition, % at 5.59 µM | 1,200 tested, 28% active | AID 449730, 2010; in the data active means inhibition above about 22%;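 further: 0% = vehicle wells and 100% = reference cytotoxic drug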
* marks the source's active call; other numbers are inactive results; . = not tested or not shown.

SMILES	zfTRPN1 agonist	IDE cell inh	TRPML3 agonist	IDE act	IDE inh confirm	HEK cytotox
O=C(C=C1CCN(c2ncc(C(F)(F)F)cc2Cl)CC1)NNC(=O)Nc1ccc(Cl)cc1	1.7	5.4	-0.2	5.4	.	.
O=S(=O)(c1ccc(SCc2cccc(Cl)c2)nc1)N1CCCC1	.	16.5*	.	-17.9	17.9*	7.6
Nc1ccc(S(=O)(=O)N2CCOCCOCCOCCOCCOCC2)cc1	.	1.2	.	0.3	.	.
CC(C)Cc1ccc(C(C)NC(=O)Cc2ccc(S(=O)(=O)N3CCOCC3)s2)cc1 (configuration not stated)	.	-6.1	.	0.3	.	.
CCSc1nnc(-c2ccncc2)o1	0.3	1.0	0.0	4.9	.	.
CC(=O)Nc1sc(C)c(C)c1C(=O)OCC(=O)Nc1cccc(C)c1	.	-1.4	.	-5.2	.	.
C[C@@H]1CN=C2N(CCNC(=O)CCC3CCCCC3)[C@H](Cc3ccc(O)cc3)CN21	0.0	11.6	0.1	-1.1	.	.
O=C(O)CCSCCCN1C(=O)c2cccc3cccc(c23)C1=O	0.8	-0.8	0.4	3.7	.	.
CCC1=NN2C(=N)/C(=C\c3ccc(SCc4ccco4)o3)C(=O)N=C2S1	5.5	21.9*	2.3	-20.0	9.8	3.1
O=[N+]([O-])c1ccccc1Nc1nc(-c2cccnc2)cs1	.	-6.8	.	4.8	.	.
COc1ccc(CCn2c(-c3ccccc3)nc3c(c(=O)c4ccccc4n3C)c2=O)cc1	-0.4	4.9	0.8	.	.	.
O=c1/c(=C\c2cc([N+](=O)[O-])cc([N+](=O)[O-])c2O)sc2nc3ccccc3n12	0.5	16.3*	0.4	-6.0	19.6*	5.8
CCN1CCC2(CC1)C(C#N)=C(N)Oc1c2sc2nc(C)cc(C)c12	9.4	35.1*	4.6	-14.7	6.4	17.6
Cc1[nH]c(=O)[nH]c(=S)c1C(=O)Nc1ccc(Cl)c(Cl)c1	.	25.9*	.	-13.3	2.3	10.8
CCCCN1C(=O)/C(=C/C=C2\SCCN2C)SC1=S	10.2	.	5.9	-88.1	.	.
CCOC(=O)C1CCCN(C(=O)Cn2sc3nc(C)cc(C)c3c2=O)C1 (configuration not stated)	0.8	18.7*	1.0	-60.8	8.4	65.9*
Cc1ccc(/C=C2\SC(=S)N(CCCC(=O)Nc3ccccc3C(=O)O)C2=O)cc1	.	-9.3	.	16.5	.	.
Oc1[nH]c(=S)sc1/C=C1\C(c2ccccc2)=Nc2ccccc21	1.3	17.8*	1.7	-14.1	14.5	9.0
Cc1cccc(N2C(=O)c3cccc4c(N(C)CCO)ccc(c34)C2=O)c1	38.6*	79.3*	30.3*	-72.2	109.8*	13.4
CCN1/C(=C/c2ccc3ccccc3[n+]2CC)C=Cc2ccccc21	-0.9	3.3	0.2	-11.4	.	.
CC(=O)N1CCC2(CC1)C(C#N)=C(N)Oc1c2sc2nc(C)cc(C)c12	1.2	3.8	0.6	-1.5	.	.
CN(C(=O)c1ccc(S(=O)(=O)N2CCCCC2)cc1)C1CCS(=O)(=O)C1 (configuration not stated)	.	-3.5	.	5.5	.	.
CN(C)S(=O)(=O)c1ccc2c(c1)/C(=C/c1cc3c([nH]1)CCCC3)C(=O)N2	.	45.4*	.	-89.9	105.1*	15.3
O=C(CNC(=O)c1ccc(F)cc1)Nc1ccccc1C(F)(F)F	0.5	6.0	-0.2	1.4	.	.
CCOc1cc(Br)cc(/C=C2\SC(=Nc3ccccc3)NC2=O)c1O	.	22.2*	.	-24.2	27.3*	11.9
Cn1nnnc1SCC(=O)c1ccc(Br)s1	0.9	-2.5	0.5	0.5	.	.
O=C(NCC1CCCO1)c1ccc(COc2ccc(Br)cc2)cc1 (configuration not stated)	5.0	21.6*	0.5	-12.6	4.6	23.8*
CN(Cc1ccccc1)C1CCN(Cc2ccccc2[N+](=O)[O-])CC1	.	-2.4	.	2.8	.	.

Bioassay records from PubChem BioAssay.
